In ChEMBL document CHEMBL1121608, “Modification of the 5' position of purine nucleosides. 2. Synthesis and some cardiovascular properties of adenosine-5'-(N-substituted)carboxamides” (J Med Chem, 1980):

What was measured:
[1] = Lethal dose in mice after peroral administration; format: toxicity, organism-based; conditions: mouse, in vivo, po
Outline: (§1)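 Male and female mice, three per dose group, were given the compound by the stated route in increments of 0.5 log doses. The LD50 was estimated as an approximate value.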

[2] = system: Canis familiaris; test: Total time in minutes elapsed from the initiation of the change until return to the pretest value of oxygen partial pressure in coronary sinus of anesthetized dog at intravenous dosage of 0.01 mg/kg; format: functional, Canis lupus familiaris
[3] = system: Canis familiaris; test: Tested for percent increase in coronary sinus partial pressure of oxygen (PO2) in open chest anesthetized dog at intravenous dosage of 0.01 mg/kg; format: functional, Canis lupus familiaris
[4] = system: Canis familiaris; test: Total time in minutes elapsed from the initiation of the change until return to the pretest value of blood pressure in coronary sinus of anesthetized dog at intravenous dosage of 0.10 mg/kg; format: functional, Canis lupus familiaris; conditions: dose 0.1 mg/kg
Outline: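 Open-chest anesthetized dogs were given the compound intravenously. Duration is the total minutes from the start of the change until return to the pretest value. Blood pressure was recorded as change from control.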

[5] = system: Canis familiaris; test: Tested for the percent increase in coronary sinus partial pressure of oxygen (PO2) in open chest anesthetized dog at intravenous dosage of 0.10 mg/kg; format: functional, Canis lupus familiaris; conditions: dose 0.1 mg/kg
[6] = system: Canis familiaris; test: Total time in minutes elapsed from the initiation of the change until return to the pretest value of blood pressure in coronary sinus of anesthetized dog at intravenous dosage of 0.01 mg/kg; format: functional, Canis lupus familiaris
[7] = Lethal dose in mice after intraperitoneal administration; format: toxicity, organism-based; conditions: mouse, in vivo, ip; outline: as §1
[8] = system: Canis familiaris; test: Total time in minutes elapsed from the initiation of the change until return to the pretest value of oxygen partial pressure in coronary sinus of anesthetized dog at intravenous dosage of 0.10 mg/kg; format: functional, Canis lupus familiaris; conditions: dose 0.1 mg/kg
[9] = system: Canis familiaris; test: Total time in minutes elapsed from the initiation of the change until return to the pretest value of heart rate in coronary sinus of anesthetized dog at intravenous dosage of 0.01 mg/kg; format: functional, Canis lupus familiaris
[10] = system: Canis familiaris; test: Total time in minutes elapsed from the initiation of the change until return to the pretest value of heart rate in coronary sinus of anesthetized dog at intravenous dosage of 0.1 mg/kg; format: functional, Canis lupus familiaris
[11] = system: Canis familiaris; test: Total time in minutes elapsed from the initiation of the change until return to the pretest value of oxygen partial pressure in coronary sinus of anesthetized dog at intravenous dosage of 0.1 mg/kg; format: functional, Canis lupus familiaris
[12] = system: Canis familiaris; test: Total time in minutes elapsed from the initiation of the change until return to the pretest value of blood pressure in coronary sinus of anesthetized dog at intravenous dosage of 0.1 mg/kg; format: functional, Canis lupus familiaris
[13] = system: Canis familiaris; test: Tested for the percent increase in aortic blood pressure (BP) in open chest anesthetized dog at intravenous dosage of 0.10 mg/kg; format: functional, Canis lupus familiaris, Artery; conditions: dose 0.1 mg/kg
Outline: (§2)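 Open-chest anesthetized dogs, compound given iv at the stated dose. Aortic blood pressure is reported as the change from the control (pre-dose) value. Other set-up follows the group's earlier cardiovascular protocol.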

[14] = system: Canis familiaris; test: tested for the percent increase in heart rate (HR) in open chest anesthetized dog at intravenous dosage of 0.10 mg/kg; format: functional, Canis lupus familiaris; conditions: dose 0.1 mg/kg
[15] = system: Canis familiaris; test: tested for percent increase in coronary sinus partial pressure of oxygen (PO2) in open chest anesthetized dog at intravenous dosage of 0.10 mg/kg; format: functional, Canis lupus familiaris; conditions: dose 0.1 mg/kg
[16] = system: Canis familiaris; test: Total time in minutes elapsed from the initiation of the change until return to the pretest value of blood pressure in coronary sinus of anesthetized dog at intravenous dosage of 1 mg/kg; format: functional, Canis lupus familiaris
[17] = system: Canis familiaris; test: Tested for the percent increase in aortic blood pressure (BP) in open chest anesthetized dog at intravenous dosage of 0.01 mg/kg; format: functional, Canis lupus familiaris, Artery; outline: as §2
[18] = system: Canis familiaris; test: Tested for the percent increase in aortic blood pressure (BP) in open chest anesthetized dog at intravenous dosage of 1.00 mg/kg; format: functional, Canis lupus familiaris, Artery; outline: as §2
[19] = system: Canis familiaris; test: Total time in minutes elapsed from the initiation of the change until return to the pretest value of oxygen partial pressure in coronary sinus of anesthetized dog at intravenous dosage of 1 mg/kg; format: functional, Canis lupus familiaris
Outline: (§3)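 Open-chest anesthetized dogs given compound by intravenous injection. Coronary sinus PO2 was monitored, and duration was the total time in minutes from the onset of the change until return to the pretest value.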

[20] = system: Canis familiaris; test: Tested for the percent increase in coronary sinus partial pressure of oxygen (PO2) in open chest anesthetized dog at intravenous dosage of 1.00 mg/kg; format: functional, Canis lupus familiaris
[21] = system: Canis familiaris; test: Total time in minutes elapsed from the initiation of the change until return to the pretest value of heart rate in coronary sinus of anesthetized dog at intravenous dosage of 1 mg/kg; format: functional, Canis lupus familiaris
[22] = system: Canis familiaris; test: Tested for percent increase in coronary sinus partial pressure of oxygen (PO2) in open chest anesthetized dog at intravenous dosage of 0.10 mg/kg; format: functional, Canis lupus familiaris; conditions: dose 0.1 mg/kg
[23] = system: Canis familiaris; test: Total time in minutes elapsed from the initiation of the change until return to the pretest value of blood pressure in coronary sinus of anesthetized dog at intravenous dosage of 1.00 mg/kg; format: functional, Canis lupus familiaris
[24] = system: Canis familiaris; test: Tested for percent increase in coronary sinus partial pressure of oxygen (PO2) in open chest anesthetized dog at intravenous dosage of 1.00 mg/kg; format: functional, Canis lupus familiaris
[25] = system: Canis familiaris; test: Tested for the percent increase in coronary sinus partial pressure of oxygen (PO2) in open chest anesthetized dog at intravenous dosage of 5.00 mg/kg; format: functional, Canis lupus familiaris
[26] = system: Canis familiaris; test: Total time in minutes elapsed from the initiation of the change until return to the pretest value of blood pressure in coronary sinus of anesthetized dog at intravenous dosage of 5 mg/kg; format: functional, Canis lupus familiaris
[27] = system: Canis familiaris; test: Total time in minutes elapsed from the initiation of the change until return to the pretest value of heart rate in coronary sinus of anesthetized dog at intravenous dosage of 5 mg/kg; format: functional, Canis lupus familiaris
[28] = system: Canis familiaris; test: Total time in minutes elapsed from the initiation of the change until return to the pretest value of oxygen partial pressure in coronary sinus of anesthetized dog at intravenous dosage of 5 mg/kg; format: functional, Canis lupus familiaris; outline: as §3
[29] = system: Canis familiaris; test: Total time in minutes elapsed from the initiation of the change until return to the pretest value of blood pressure in coronary sinus of anesthetized dog at intravenous dosage of 0.001 mg/kg; format: functional, Canis lupus familiaris
[30] = system: Canis familiaris; test: Tested for percent increase in coronary sinus partial pressure of oxygen (PO2) in open chest anesthetized dog at intravenous dosage of 0.001 mg/kg; format: functional, Canis lupus familiaris
[31] = system: Canis familiaris; test: Total time in minutes elapsed from the initiation of the change until return to the pretest value of oxygen partial pressure in coronary sinus of anesthetized dog at intravenous dosage of 0.001 mg/kg; format: functional, Canis lupus familiaris
[32] = system: Canis familiaris; test: Tested for the percent increase in aortic blood pressure (BP) in open chest anesthetized dog at intravenous dosage of 0.001 mg/kg; format: functional, Canis lupus familiaris, Artery; outline: as §2
[33] = system: Canis familiaris; test: Total time in minutes elapsed from the initiation of the change until return to the pretest value of heart rate in coronary sinus of anesthetized dog at intravenous dosage of 0.001 mg/kg; format: functional, Canis lupus familiaris
[34] = system: Canis familiaris; test: Total time in minutes elapsed from the initiation of the change until return to the pretest value of heart rate in coronary sinus of anesthetized dog at intravenous dosage of 9 mg/kg; format: functional, Canis lupus familiaris
[35] = system: Canis familiaris; test: tested for the percent increase in aortic blood pressure (BP) in open chest anesthetized dog at intravenous dosage of 9.00 mg/kg; format: functional, Canis lupus familiaris, Artery
Outline: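 Open-chest anesthetized dogs received intravenous doses. Aortic blood pressure was recorded as the change from control.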

[36] = system: Canis familiaris; test: tested for percent increase in coronary sinus partial pressure of oxygen (PO2) in open chest anesthetized dog at intravenous dosage of 9.00 mg/kg; format: functional, Canis lupus familiaris
[37] = system: Canis familiaris; test: Total time in minutes elapsed from the initiation of the change until return to the pretest value of oxygen partial pressure in coronary sinus of anesthetized dog at intravenous dosage of 9 mg/kg; format: functional, Canis lupus familiaris; outline: as §3
[38] = system: Canis familiaris; test: Total time in minutes elapsed from the initiation of the change until return to the pretest value of blood pressure in coronary sinus of anesthetized dog at intravenous dosage of 9 mg/kg; format: functional, Canis lupus familiaris

Structure (SMILES): Nc1ncnc2c1ncn2C1O[C@H](C(=O)NCCO)[C@@H](O)[C@H]1O (stereo not given in full)
- LD50 [1]: 5 mg/kg
- Duration [2]: 90 min
- PO2 [3]: 75%
- Duration [4]: 240 min
- PO2 [5]: 163%
- Duration [6]: 90 min
- LD50 [7]: 2 mg/kg
- Duration [8]: 240 min
- Duration [9]: 42 min
- Duration [10]: 15 min

Structure (SMILES): CCCCNC(=O)[C@H]1OC(n2cnc3c(N)ncnc32)[C@H](O)[C@@H]1O (stereo not given in full)
- Duration [11]: 30 min
- Duration [12]: 40 min
- BP [13]: 5%
- HR [14]: 16%
- Duration [10]: 40 min
- PO2 [15]: 30%

Structure (SMILES): CCOCCNC(=O)[C@H]1OC(n2cnc3c(N)ncnc32)[C@H](O)[C@@H]1O (stereo not given in full)
- Duration [16]: 120 min
- LD50 [1]: > 1000 mg/kg
- BP [17]: 8%
- BP [18]: 15%
- Duration [19]: 120 min
- PO2 [20]: 135%
- Duration [12]: 1 min
- LD50 [7]: 50 mg/kg
- Duration [8]: 6 min
- Duration [21]: 120 min
- Duration [9]: 0 min

Structure (SMILES): C#CCNC(=O)[C@H]1OC(n2cnc3c(N)ncnc32)[C@H](O)[C@@H]1O (stereo not given in full)
- Duration [16]: 180 min
- LD50 [1]: > 1000 mg/kg
- Duration [11]: 70 min
- BP [18]: 40%
- Duration [19]: 180 min
- PO2 [20]: 133%
- Duration [12]: 70 min
- PO2 [22]: 50%
- BP [13]: 5%
- LD50 [7]: 200 mg/kg
- Duration [21]: 82 min
- HR [14]: 13%
- Duration [10]: 60 min

Structure (SMILES): CN(C)C(=O)[C@H]1OC(n2cnc3c(N)ncnc32)[C@H](O)[C@@H]1O (stereo not given in full)
- Duration [23]: 0 min
- PO2 [24]: 0%
- LD50 [1]: 1000 mg/kg
- BP [18]: 0%
- Duration [19]: 0 min
- LD50 [7]: 50 mg/kg
- Duration [21]: 0 min

Structure (SMILES): Nc1ncnc2c1ncn2C1O[C@H](C(=O)NCCc2ccccc2)[C@@H](O)[C@H]1O (stereo not given in full)
- PO2 [24]: 9%
- Duration [16]: 1 min
- LD50 [1]: > 1000 mg/kg
- PO2 [25]: 44%
- BP [18]: 11%
- Duration [19]: 25 min
- Duration [26]: 60 min
- Duration [27]: 6 min
- Duration [28]: 60 min
- LD50 [7]: 500 mg/kg
- Duration [21]: 18 min

Structure (SMILES): CCNC(=O)[C@H]1OC(n2cnc3c(N)[n+]([O-])cnc32)[C@H](O)[C@@H]1O (stereo not given in full)
- Duration [29]: 120 min
- PO2 [30]: 37%
- Duration [31]: 120 min
- BP [32]: 27 mmHg
- Duration [33]: 120 min

Structure (SMILES): Nc1ncnc2c1ncn2C1O[C@H](C(=O)NCC(O)COc2cccc3ccccc23)[C@@H](O)[C@H]1O (stereo not given in full)
- Duration [34]: 12 min
- LD50 [1]: > 300 mg/kg
- BP [35]: 8 mmHg
- PO2 [36]: 152%
- Duration [37]: 18 min
- LD50 [7]: > 300 mg/kg
- Duration [38]: 7 min
